According to ChEMBL document CHEMBL3351434, “Synthesis of novel chromeno-annulated cis-fused pyrano[3,4-c]benzopyran and naphtho pyran derivatives via domino aldol-type/hetero Diels-Alder reaction and their cytotoxicity evaluation” (Bioorg Med Chem Lett, 2014):

Assays:
A549 = test: Cytotoxicity against human A549 cells by MTT assay; type: functional, cell-based
MCF7 = test: Cytotoxicity against human MCF7 cells by MTT assay; type: functional, cell-based
HeLa = test: Cytotoxicity against human HeLa cells by MTT assay; type: functional, cell-based
MDA-MB-231 = test: Cytotoxicity against human MDA-MB-231 cells by MTT assay; type: functional, cell-based
[1] = Cytotoxicity against HEK cells by MTT assay; type: cell-based; settings: human, hek293
Summary of the method: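 Cells were HEK293, a line derived from normal human embryonic kidney, used as the non-cancer counter-screen. Viability was read by MTT following a previously reported protocol.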

| SMILES | IC50 (A549) | IC50 (MCF7) | IC50 (HeLa) | IC50 (MDA-MB-231) | Activity [1] |
| --- | --- | --- | --- | --- | --- |
| CCC(=O)c1ccc2c(c1O)[C@@H]1c3c(ccc4c(=O)c(-c5ccccc5)c(C)oc34)OC[C@@H]1C(C)(C)O2 | 19.3 µM | 20.5 µM | 18.2 µM | 6.15 µM | Non-toxic |
| CCC(=O)c1ccc2c(c1O)[C@@H]1c3c(ccc4c(=O)c(C)c(C)oc34)OC[C@@H]1C(C)(C)O2 | > 100 µM | > 100 µM | > 100 µM | > 100 µM |  |
| CC(=O)c1ccc2c(c1O)[C@@H]1c3c(ccc4c(=O)c(C)c(C)oc34)OC[C@@H]1C(C)(C)O2 | > 100 µM | > 100 µM | > 100 µM | > 100 µM |  |
| Cc1oc2c3c(ccc2c(=O)c1C)OC[C@H]1[C@@H]3c2c(ccc(C(=O)Cc3ccccc3)c2O)OC1(C)C | > 100 µM | > 100 µM | > 100 µM | > 100 µM |  |
| Cc1oc2c3c(ccc2c(=O)c1C)OC[C@H]1[C@@H]3c2c(ccc(C(=O)c3ccccc3)c2O)OC1(C)C | > 100 µM | > 100 µM | > 100 µM | > 100 µM |  |
| CCC(=O)c1ccc2c(c1O)[C@H]1c3c(ccc4c(=O)c(C)coc34)OC[C@H]1C(C)(C)O2 | > 100 µM | > 100 µM | > 100 µM | > 100 µM |  |
| CC(=O)c1ccc2c(c1O)[C@H]1c3c(ccc4c(=O)c(C)coc34)OC[C@H]1C(C)(C)O2 | > 100 µM | > 100 µM | > 100 µM | > 100 µM |  |
| Cc1coc2c3c(ccc2c1=O)OC[C@H]1[C@@H]3c2c(ccc(C(=O)Cc3ccccc3)c2O)OC1(C)C | > 100 µM | > 100 µM | > 100 µM | > 100 µM |  |
| Cc1coc2c3c(ccc2c1=O)OC[C@H]1[C@@H]3c2c(ccc(C(=O)c3ccccc3)c2O)OC1(C)C | 17 µM | 6.24 µM | 1.5 µM | 5.68 µM | Non-toxic |
| CC(=O)c1ccc2c(c1O)[C@@H]1c3c(ccc4c(=O)c(-c5ccccc5)c(C)oc34)OC[C@@H]1C(C)(C)O2 | 2.53 µM | 11.2 µM | 4.81 µM | 46.8 µM | Non-toxic |
| Cc1oc2c3c(ccc2c(=O)c1C)OC[C@H]1[C@@H]3c2ccc3ccccc3c2OC1(C)C | > 100 µM | > 100 µM | > 100 µM | > 100 µM |  |
| Cc1coc2c3c(ccc2c1=O)OC[C@H]1[C@@H]3c2ccc3ccccc3c2OC1(C)C | > 100 µM | > 100 µM | > 100 µM | > 100 µM |  |
| COc1cccc2c1C(=O)c1c(O)c3c(c(O)c1C2=O)C[C@@](O)(C(=O)CO)C[C@@H]3O[C@H]1C[C@H](N)[C@H](O)[C@H](C)O1 [DOXORUBICIN] |  | 1.05 µM |  | 0.5 µM |  |
